Measured values gathered from unrelated publications.
Lines come from different studies, so protocols differ.
Sample: Caco-2

| Compound | tested at | time | pH | measurement | result |
| --- | --- | --- | --- | --- | --- |
| CC(C)NCC(O)COc1cccc2ccccc12 (centres unmarked) | – | – | pH 7.4 | Papp B→A | 4.2 ×10⁻⁶ cm/s |
| O=C1CCC(N2Cc3c(ccc4c3OCC43CCN(Cc4ccccc4)CC3)C2=O)C(=O)N1 (centres unmarked) | 10 µM | 2 h | – | Papp | 19 ×10⁻⁶ cm/s |
| CC(=O)c1c(C)c2cnc(Nc3ccc(C4CCN(CCS(C)(=O)=O)CC4)cn3)nc2n(C2CCCC2)c1=O | 10 µM | – | – | Papp A→B | 15.4 ×10⁻⁶ cm/s |
| O=c1c2cc(Cl)c(CO)cc2[nH]c(=S)n1Cc1cncnc1 | 10 µM | 90 min | pH 7.4 | Papp B→A | 27 ×10⁻⁶ cm/s |
| C/C=C1/CN2CC[C@@]34c5cc(O)ccc5N(C)[C@]35OC[C@@]4(C(=O)OC)[C@H]1C[C@H]25 | 10 µM | 2 h | pH 7.4 | Papp A→B | 28.2 ×10⁻⁶ cm/s |
| CC(c1cncnc1)n1c(=S)[nH]c2ccc(Cl)cc2c1=O (centres unmarked) | 10 µM | 90 min | pH 7.4 | Papp A→B | 45.7 ×10⁻⁶ cm/s |
| CC(C)NCC(O)COc1cccc2ccccc12 (centres unmarked) | 10 µM | 2 h | pH 7.4 | Papp B→A | 19.5 ×10⁻⁶ cm/s |
| C[C@H]1O[C@@H](O[C@H]2[C@@H](O)C[C@H](O[C@H]3[C@@H](O)C[C@H](O[C@H]4CC[C@@]5(C)[C@H](CC[C@@H]6[C@@H]5C[C@@H](O)[C@]5(C)[C@@H](C7=CC(=O)OC7)CC[C@]65O)C4)O[C@@H]3C)O[C@@H]2C)C[C@H](O)[C@@H]1O | – | – | pH 7.4 | Papp A→B | 1.4 ×10⁻⁶ cm/s |
